For test [1], the system named is Vesicular stomatitis virus. As to the kind of experiment: Compound was evaluated for the antiviral activity against Vesicular stomatitis virus. The test is classed as functional. The procedure, abridged:
(§1)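 Virus-induced cytopathogenicity scored in primary rabbit kidney cell cultures. Value is the minimum concentration reducing cytopathogenicity by 50%. Cytotoxicity on uninfected cells was read as the minimal concentration causing a microscopically detectable change in normal cell morphology, tested up to 400 μg/mL.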

The test system of test [2] is Human alphaherpesvirus 2. The test can be described thus: Evaluation of antiviral activity against Herpes simplex virus type 2 (HSV-2) strain Lyons. Format: functional. In short, it runs like this:
as §1

Test [3] has as its target Thymidylate synthase (Mus musculus) (UniProt P07607). As to the kind of experiment: Compound was evaluated for the inhibition of L1210 thymidylate synthetase (L1210 dTMP). In short, it runs like this: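 Enzyme source was a partially purified extract of murine leukemia L1210 cells. The dTMP synthetase assay followed an earlier published method, and no reaction conditions are given here.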

Test [4] relates to Human alphaherpesvirus 1. As to the kind of experiment: Evaluation of antiviral activity against Herpes simplex virus type 1 (HSV-1) strain F. Format: functional. The procedure, abridged: as §1
The subject of test [5] is L1210. As to the kind of experiment: Evaluation of cytostatic activity by using antitumor assays against murine leukemia L1210 cells. The test is classed as functional. Particulars: Mus musculus, read-out: ID50 (the source's name).
The species entered for another test is Homo sapiens. The test can be described thus: Evaluation for antitumor activity against human lymphoblast Raji cells. The note with it: Homo sapiens, Raji; read-out: ID50 (the source's name). Format: functional.
In a further test the test system is Raji. As to the kind of experiment: Evaluation of antitumor activity against thymidine kinase deficient Raji cell line. The test is classed as functional. Particulars: Homo sapiens, read-out: ID50 (the source's name).
For test [6], the system named is Human alphaherpesvirus 2. As to the kind of experiment: Evaluation of antiviral activity against Herpes simplex virus type 2 (HSV-2) strain G. Format: functional. In short, it runs like this: as §1
Test [7] concerns L1210. As to the kind of experiment: Evaluation of antitumor activity against mutant murine leukemia L1210 cells. The test is classed as functional. The note with it: Mus musculus, read-out: ID50 (the source's name). In short, it runs like this:
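Proliferation of mutant murine leukemia L1210/BdUrd cells, selected from parental L1210/0 for growth in 260 μg/mL 5-bromo-2'-deoxyuridine. Value is the dose inhibiting proliferation by 50%.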

In test [8] the test system is Human alphaherpesvirus 1. The test can be described thus: Evaluation of antiviral activity against Herpes simplex virus type 1 (HSV-1) strain McIntyre. The test is classed as functional. The procedure, abridged: as §1
Test [9] has as its system Human alphaherpesvirus 1. The test can be described thus: Evaluation of antiviral activity against Herpes simplex virus type 1 (HSV-1) strain KOS. Format: functional. The procedure, abridged:
as §1

A further test has as its system Vaccinia virus. As to the kind of experiment: Evaluation of antiviral activity against Vaccinia virus. The test is classed as functional. The note with it: Orthopoxvirus vaccinia. The procedure, abridged: as §1
For test [10], the system named is Human alphaherpesvirus 2. As to the kind of experiment: Evaluation of antiviral activity against Herpes simplex virus type 2 (HSV-2) strain 196. Format: functional. The procedure, abridged:
as §1

Test [11] relates to Human alphaherpesvirus 1. The test can be described thus: Compound was evaluated for the antiviral activity against Herpes simplex virus type 1 (HSV-1) strain F. The note with it: read-out: ID50 (the source's name). The test is classed as functional. In short, it runs like this:
as §1

In test [12] the test system is Vesicular stomatitis virus. As to the kind of experiment: Evaluation of antiviral activity against Vesicular stomatitis virus. The test is classed as functional. In short, it runs like this:
as §1

The subject of test [13] is Human alphaherpesvirus 1. The test can be described thus: Compound was evaluated for the antiviral activity against Herpes simplex virus type 1 (HSV-1) strain KOS. Format: functional. Particulars: read-out: ID50 (the source's name). In short, it runs like this:
as §1

For test [14], the target named is Thymidylate synthase (Mus musculus) (UniProt P07607).
Sequence of Thymidylate synthase (Mus musculus) (P07607 whole entry, looked up): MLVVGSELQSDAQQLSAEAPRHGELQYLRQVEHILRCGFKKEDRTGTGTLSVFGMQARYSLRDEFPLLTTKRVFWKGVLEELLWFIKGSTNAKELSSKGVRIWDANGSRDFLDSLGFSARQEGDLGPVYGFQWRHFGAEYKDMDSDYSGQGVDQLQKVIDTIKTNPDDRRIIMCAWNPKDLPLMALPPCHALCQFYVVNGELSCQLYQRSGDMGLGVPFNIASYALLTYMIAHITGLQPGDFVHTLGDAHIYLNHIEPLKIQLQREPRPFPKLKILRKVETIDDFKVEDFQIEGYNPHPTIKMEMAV

Converted amounts (≈) assume the structure as drawn.

Regarding `N.O=c1[nH]c(=O)n([C@H]2C[C@@H]3O[PH](O)(O)OC[C@H]3O2)cc1Cl`, the MIC50 in test [1] is above 400 µg/mL; in the test on Human alphaherpesvirus 2 [2], 20 µg/mL; against Human alphaherpesvirus 1 [4] it was 100 µg/mL; with Human alphaherpesvirus 2 [6] it was 40 µg/mL; with Human alphaherpesvirus 1 [8], 100 µg/mL; in the test on Human alphaherpesvirus 1 [9], 20 µg/mL. Further, the MIC50 against Vaccinia virus amounted to 2 µg/mL; with Human alphaherpesvirus 2 [10], 150 µg/mL. In [3], this compound showed a Ki/Km above 356. In addition, the IC50 in the test on L1210 [5] was 337 µg/mL; in the test filed under Homo sapiens, 337 µg/mL; in the test with Raji, above 1000 µg/mL; in the test on L1210 [7], above 1000 µg/mL.
`COP1(=O)OC[C@H]2O[C@@H](n3cc(I)c(=O)[nH]c3=O)C[C@@H]2O1` (some centres undefined): the MIC50 in the test on Human alphaherpesvirus 2 [2] was 150 µg/mL (≈ 349 µM); in the test on Human alphaherpesvirus 2 [6] it was 300 µg/mL (≈ 698 µM); in test [12], above 400 µg/mL; against Human alphaherpesvirus 1 [8] it was 70 µg/mL (≈ 163 µM); in the test on Vaccinia virus, 20 µg/mL (≈ 46.5 µM); in the test on Human alphaherpesvirus 2 [10] it was 300 µg/mL (≈ 698 µM). For the same compound, the IC50 in the test on Human alphaherpesvirus 1 [11] and with Human alphaherpesvirus 1 [13] was 150 µg/mL (≈ 349 µM) each time.
As for `O=c1[nH]c(=O)n([C@H]2C[C@H](O)[C@@H](COP(=O)(O)O)O2)cc1I`, the MIC50 against Human alphaherpesvirus 2 [2] was 0.2 µg/mL (≈ 0.461 µM); with Human alphaherpesvirus 1 [4], 0.4 µg/mL (≈ 0.921 µM); in the test on Human alphaherpesvirus 2 [6], 0.4 µg/mL (≈ 0.921 µM); in test [12] it was above 400 µg/mL; in the test with Human alphaherpesvirus 1 [8] it was 0.2 µg/mL (≈ 0.461 µM); in the test on Human alphaherpesvirus 1 [9], 0.2 µg/mL (≈ 0.461 µM). Moreover, the figures for the MIC50 in the test with Vaccinia virus and in the test with Human alphaherpesvirus 2 [10] were 0.2 µg/mL (≈ 0.461 µM) and 0.7 µg/mL (≈ 1.61 µM), respectively. Moreover, the IC50 in the test on L1210 [5] is 31 µg/mL (≈ 71.4 µM); in the test filed under Homo sapiens, 6.8 µg/mL (≈ 15.7 µM); in the test with Raji, above 500 µg/mL; with L1210 [7] it was above 500 µg/mL. The compound also had a Ki/Km in test [14] of 3.54.
